Entries after “also recorded” stand apart in the source; their conditions may differ.

Data set [1] relates to HPB-ALL cells. Put plainly: Proliferation, total cell count over 3 days. It counts as cell-based, human. Conditions: 15 μM DAPT, 100 μM Tat-Ram13 or 100 μM Tat-mRam13.
For data set [2], the system named is CCRF-CEM cells. Put plainly: Cell morphology, phase-contrast and DNA. It counts as cell-based, human. Conditions: 100 μM Tat-Ram13 or 30 μM etoposide, 24 h. The essentials: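 Cells were seeded at 5×10^5 per well in glass-bottom dishes and incubated with or without test compound. They were then stained with Hoechst 33342 for 10 min and imaged by fluorescence or confocal microscopy.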

For data set [3], the system named is PARP-1 in CCRF-CEM cells. Put plainly: Western blot of PARP-1 cleavage. Type of data set: cell-based, human. Conditions: 100 μM Tat-Ram13 or 30 μM etoposide. The essentials: (§1)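 CCRF-CEM cells (1×10^6) were treated with 100 μM test peptide, or with etoposide, for the indicated time. Cells were washed in ice-cold PBS and lysed in RIPA buffer with protease inhibitors. Lysate (25 μg) was run on SDS-PAGE and blotted to PVDF, then blocked in 5% skim milk/PBS-0.1% Tween 20 for 30 min. Primary antibodies (1:1000; β-actin 1:10,000) were applied overnight at 4 °C, then HRP secondary for 1 h at 4 °C, with chemiluminescent detection.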

Data set [4] concerns caspase-3 in CCRF-CEM cells. Put plainly: Western blot of caspase-3 cleavage. It counts as cell-based, human. Conditions: 100 μM Tat-Ram13 or 30 μM etoposide. The essentials: as §1
Data set [5] has as its system CCRF-CEM cells. Put plainly: Time course of cell death, trypan blue exclusion assay. Type of data set: cell-based, human. Conditions: up to 24 h. The essentials: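 CCRF-CEM cells in complete RPMI-1640 (10% fetal calf serum, 5% CO2) were exposed to test peptide, control peptide or etoposide at the indicated concentrations, sampled over up to 24 h, and scored for viable cells by trypan blue exclusion.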

In data set [6] the test system is CCRF-CEM cells. Put plainly: HMGB1 release, Western blot. Conditions: Western blot of supernatant and pellet, etoposide 24 h. It counts as cell-based, human.
Data set [7] concerns interactions between NICD and CSL. Conditions: human cell lysates; cited from earlier work.
The subject of data set [8] is CCRF-CEM cells. Put plainly: WST-8 cell viability assay. Type of data set: cell-based, human. Conditions: CCRF-CEM (Figure 7B). The essentials:
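Cells at 5×10^4 cells/100 μL in complete medium (RPMI-1640, 10% fetal calf serum, 10 U/mL penicillin G, 10 μg/mL streptomycin) were exposed to various concentrations of test peptide in a 5% CO2 incubator for 24 h. WST-8 was added, and absorbance at 450 nm was read 1–2 h later. Viability was relative to an HBSS-added control (100%). Data are means ± SD.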

In the case of `C[C@H](NC(=O)Cc1cc(F)cc(F)c1)C(=O)N[C@H](C(=O)OC(C)(C)C)c1ccccc1` [DAPT], the “cell proliferation (total cell count)” value in data set [1] is “significant reduction in proliferation”.
As for `COc1cc([C@@H]2c3cc4c(cc3[C@@H](O[C@@H]3O[C@@H]5CO[C@@H](C)O[C@H]5[C@H](O)[C@H]3O)[C@H]3COC(=O)[C@H]23)OCO4)cc(OC)c1O` [etoposide], in data set [2], the cell morphology result was “membrane blebbing and DNA fragmentation”. Besides, the “cleavage of PARP-1 fragments (89 kDa)” value in data set [3] is given as “as etoposide did”. Also, the caspase-3 cleavage entry in data set [4] is recorded as “did produce the cleaved fragment”. Moreover, in data set [5], the “time course of cell death” value is “occurred more slowly”. The “HMGB1 release into the culture supernatant” value in data set [6] is on record as “released very little HMGB1”.
Turning to RRQHGQLWFPEGF [Ram13], the “disruption of NICD-CSL interaction” value in data set [7] was “effectively disrupted interactions between NICD and CSL”. Moreover, in data set [8], the “cytotoxicity, role of the cell-penetrating part” value is “inactive; also recorded: lost its cytotoxicity”.

Source of the values: publication PMC11656380 (ACS Omega, 2024).
